Measured values from ChEMBL document CHEMBL1240414, “Synthesis and anticonvulsant activity of new 6-methyl-1-substituted-4,6-diazaspiro[2.4]heptane-5,7-diones” (Eur J Med Chem, 2010).
Active and inactive are the calls of the source.

Assays:
[1] = tested on: Mus musculus; assay: Anticonvulsant activity in Kunming mouse assessed as protection against maximal electroshock-induced seizures at 30 mg/kg, ip after 0.5 hrs; format: functional, organism-based; parameters: dose 30 mg/kg
[2] = tested on: Mus musculus; assay: Anticonvulsant activity in Kunming mouse assessed as protection against maximal electroshock-induced seizures at 100 mg/kg, ip after 4 hrs; format: functional, organism-based; parameters: dose 100 mg/kg
[3] = tested on: Mus musculus; assay: Anticonvulsant activity in Kunming mouse assessed as protection against maximal electroshock-induced seizures at 300 mg/kg, ip after 4 hrs; format: functional, organism-based; parameters: dose 300 mg/kg
[4] = tested on: Mus musculus; assay: Anticonvulsant activity in Kunming mouse assessed as protection against subcutaneous pentylenetetrazole-induced seizures at 30 mg/kg, ip after 0.5 hrs; format: functional, organism-based; parameters: dose 30 mg/kg
Outline: (§1)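 Male Kunming mice (20 ± 2.0 g) received the compound ip as a suspension in 0.5% methylcellulose at 30, 100 or 300 mg/kg, one to four mice per dose. Pentylenetetrazole in 0.9% saline was given sc at 0.5 h and 4.0 h after dosing. Protection meant no threshold seizure (one clonic spasm episode of at least 5 s). Scored as protected/tested.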

[5] = tested on: Mus musculus; assay: Anticonvulsant activity in Kunming mouse assessed as protection against subcutaneous pentylenetetrazole-induced seizures at 100 mg/kg, ip after 0.5 hrs; format: functional, organism-based; parameters: dose 100 mg/kg; outline: as §1
[6] = tested on: Mus musculus; assay: Anticonvulsant activity in Kunming mouse assessed as protection against subcutaneous pentylenetetrazole-induced seizures at 300 mg/kg, ip after 0.5 hrs; format: functional, organism-based; parameters: dose 300 mg/kg; outline: as §1
[7] = tested on: Mus musculus; assay: Anticonvulsant activity in Kunming mouse assessed as protection against subcutaneous pentylenetetrazole-induced seizures at 30 mg/kg, ip after 4 hrs; format: functional, organism-based; parameters: dose 30 mg/kg; outline: as §1
[8] = tested on: Mus musculus; assay: Neurotoxicity in Kunming mouse assessed as minimum motor impairment at 30 mg/kg, ip after 0.5 hrs by rotarod test; format: toxicity, organism-based; parameters: dose 30 mg/kg, route intraperitoneal; conditions: in vivo
Outline: (§2)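 Rotorod neurotoxicity in male Kunming mice (20 ± 2.0 g) given ip doses of 30, 100 or 300 mg/kg as a suspension in 0.5% methylcellulose, one to four mice per dose. Motor impairment was examined at 0.5 h and 4.0 h after injection. Reported as number of animals showing toxicity/number tested.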

[9] = tested on: Mus musculus; assay: Neurotoxicity in Kunming mouse assessed as minimum motor impairment at 100 mg/kg, ip after 0.5 hrs by rotarod test; format: toxicity, organism-based; parameters: dose 100 mg/kg, route intraperitoneal; conditions: in vivo; outline: as §2
[10] = tested on: Mus musculus; assay: Neurotoxicity in Kunming mouse assessed as minimum motor impairment at 30 mg/kg, ip after 4 hrs by rotarod test; format: toxicity, organism-based; parameters: dose 30 mg/kg, route intraperitoneal; conditions: in vivo; outline: as §2
[11] = tested on: Mus musculus; assay: Neurotoxicity in Kunming mouse assessed as minimum motor impairment at 100 mg/kg, ip after 4 hrs by rotarod test; format: toxicity, organism-based; parameters: dose 100 mg/kg, route intraperitoneal; conditions: in vivo; outline: as §2
[12] = tested on: Mus musculus; assay: Neurotoxicity in Kunming mouse assessed as minimum motor impairment at 300 mg/kg, ip after 4 hrs by rotarod test; format: toxicity, organism-based; parameters: dose 300 mg/kg, route intraperitoneal; conditions: in vivo; outline: as §2
[13] = tested on: Rattus norvegicus; assay: Anticonvulsant activity in Kunming rat assessed as protection against maximal electroshock-induced seizures at 30 mg/kg, po after 0.25 hrs; format: functional
Outline: (§3)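 Male Kunming rats (250 ± 5.0 g) were dosed orally at 30 mg/kg, four rats per compound. Seizures were induced by a 150-mA corneal current for 0.2 s at 0.25, 0.5, 1, 2 and 4 h after dosing. Readout was the number of rats out of four protected against hindlimb tonic extension.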

[14] = tested on: Rattus norvegicus; assay: Anticonvulsant activity in Kunming rat assessed as protection against maximal electroshock-induced seizures at 30 mg/kg, po after 0.5 hrs; format: functional; outline: as §3
[15] = tested on: Rattus norvegicus; assay: Anticonvulsant activity in Kunming rat assessed as protection against maximal electroshock-induced seizures at 30 mg/kg, po after 1 hr; format: functional; outline: as §3
[16] = tested on: Rattus norvegicus; assay: Anticonvulsant activity in Kunming rat assessed as protection against maximal electroshock-induced seizures at 30 mg/kg, po after 2 hrs; format: functional; outline: as §3
[17] = tested on: Rattus norvegicus; assay: Anticonvulsant activity in Kunming rat assessed as protection against maximal electroshock-induced seizures at 30 mg/kg, po after 4 hrs; format: functional; outline: as §3
[18] = tested on: Rattus norvegicus; assay: Neurotoxicity in Kunming rat assessed as minimum motor impairment at 30 mg/kg, po after 0.25 hrs by rotarod test; format: toxicity, organism-based; parameters: dose 30 mg/kg, route oral; conditions: in vivo
Outline: (§4)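 Rotorod neurotoxicity in male Kunming rats (250 ± 5.0 g) given 30 mg/kg po, four rats per compound. Motor impairment was assessed at 0.25, 0.5, 1, 2 and 4 h after oral administration.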

[19] = tested on: Rattus norvegicus; assay: Neurotoxicity in Kunming rat assessed as minimum motor impairment at 30 mg/kg, po after 0.5 hrs by rotarod test; format: functional, organism-based; parameters: dose 30 mg/kg; outline: as §4
[20] = tested on: Rattus norvegicus; assay: Neurotoxicity in Kunming rat assessed as minimum motor impairment at 30 mg/kg, po after 1 hr by rotarod test; format: functional, organism-based; parameters: dose 30 mg/kg; outline: as §4
[21] = tested on: Rattus norvegicus; assay: Neurotoxicity in Kunming rat assessed as minimum motor impairment at 30 mg/kg, po after 2 hrs by rotarod test; format: functional, organism-based; parameters: dose 30 mg/kg; outline: as §4
[22] = tested on: Rattus norvegicus; assay: Neurotoxicity in Kunming rat assessed as minimum motor impairment at 30 mg/kg, po after 4 hrs by rotarod test; format: functional, organism-based; parameters: dose 30 mg/kg; outline: as §4
[23] = tested on: Rattus norvegicus; assay: Anticonvulsant activity in Kunming rat assessed as protection against subcutaneous pentylenetetrazole-induced seizures at 30 mg/kg, po after 1 hr; format: functional
[24] = tested on: Mus musculus; assay: Anticonvulsant activity in ip dosed Kunming mouse assessed as protection against maximal electroshock-induced seizures; format: functional
Outline: (§5)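 Quantitative phase-II study in groups of 10 male Kunming mice. A range of ip doses in 0.5% carboxymethyl cellulose-0.9% saline (0.1 ml) was given until at least three points fell within 10–90% seizure protection (MES or scPTZ) or minimal neurotoxicity. Rotorod toxicity was read 30 min after dosing.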

[25] = tested on: Mus musculus; assay: Anticonvulsant activity in ip dosed Kunming mouse assessed as protection against subcutaneous pentylenetetrazole-induced seizures; format: functional; outline: as §5
[26] = Neurotoxicity in ip dosed Kunming mouse assessed as minimum motor impairment by rotarod test; format: toxicity, organism-based; conditions: in vivo; outline: as §5
[27] = tested on: Mus musculus; assay: Protective index, ratio of TD50 for neurotoxicity in ip dosed Kunming mouse to ED50 for Kunming mouse by MES test; format: functional
[28] = tested on: Mus musculus; assay: Protective index, ratio of TD50 for neurotoxicity in ip dosed Kunming mouse to ED50 for Kunming mouse by sPTZ test; format: functional
[29] = tested on: Mus musculus; assay: Anticonvulsant activity in ip dosed Kunming mouse assessed as time peak effect; format: functional
[30] = tested on: Mus musculus; assay: Anticonvulsant activity in Kunming mouse assessed as protection against maximal electroshock-induced seizures at 100 mg/kg, ip after 0.5 hrs; format: functional, organism-based; parameters: dose 100 mg/kg
[31] = tested on: Mus musculus; assay: Anticonvulsant activity in Kunming mouse assessed as protection against maximal electroshock-induced seizures at 30 mg/kg, ip after 4 hrs; format: functional, organism-based; parameters: dose 30 mg/kg
[32] = tested on: Mus musculus; assay: Anticonvulsant activity in Kunming mouse assessed as protection against subcutaneous pentylenetetrazole-induced seizures at 100 mg/kg, ip after 4 hrs; format: functional, organism-based; parameters: dose 100 mg/kg; outline: as §1
[33] = tested on: Mus musculus; assay: Neurotoxicity in Kunming mouse assessed as minimum motor impairment at 300 mg/kg, ip after 0.5 hrs by rotarod test; format: toxicity, organism-based; parameters: dose 300 mg/kg, route intraperitoneal; conditions: in vivo; outline: as §2
[34] = tested on: Rattus norvegicus; assay: Anticonvulsant activity in Kunming rat assessed as protection against subcutaneous pentylenetetrazole-induced seizures at 30 mg/kg, po after 0.5 hrs; format: functional

SMILES	Activity [1]	Activity [3]	Activity [4]	Activity [7]	Activity [8]	Activity [9]	Activity [10]	Activity [11]	Activity [12]	Activity [18]	Activity [19]	Activity [20]	Activity [21]	Activity [22]	Activity [23]	other results
CN1C(=O)NC2(CC2c2ccc(S(C)(=O)=O)cc2)C1=O (centres undefined)	Active	Active	Active	inactive	Non-toxic	Non-toxic	Non-toxic	Non-toxic	Non-toxic	Non-toxic	Not toxic	Not toxic	Not toxic	Not toxic	25%	Activity [2]: Active; Activity [5]: Active; Activity [6]: Active; Activity [13]: inactive; Activity [14]: 50%; Activity [15]: 50%; Activity [16]: 75%; Activity [17]: 75%; ED50 [24]: 12.5 mg/kg; ED50 [25]: 427 mg/kg; TD50 [26]: 310 mg/kg; PI [27]: 24.8; PI [28]: 0.73; Time [29]: 0.5 h
COc1cccc(C2CC23NC(=O)N(C)C3=O)c1OC (centres undefined)	Active	Active	inactive	inactive	Non-toxic	Non-toxic	Non-toxic	Non-toxic	Non-toxic	Non-toxic	Not toxic	Not toxic	Not toxic	Not toxic	inactive	Activity [30]: Active; Activity [31]: inactive; Activity [32]: inactive; Activity [33]: Toxic; Activity [34]: 25%
